# In the library only some 4.2% were active in any assay of this set; here they are far more common.
# FXN GAA850 act: FXN promoter activators, primary screen, cell-based, luciferase luminescence, HEK293 lucGAA850; HEK293 lucGAA850 FXN promoter luciferase reporter, 24 h; percent of 10 µM SAHA response; activation, % at 6 µM; 360,000 tested, 0.56% active;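 active = activation above the average of all compounds screened plus 3 SD, cutoff fixed separately per campaign, cut at about 7.5% in these data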;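 note: 0% = DMSO wells and 100% = 10 µM SAHA wells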
# CTSL1 counter: Fasciola hepatica cathepsin L1 inhibitors, primary screen, counter-screen for PFM18AAP inhibitor project, biochemical, QFRET, fluorogenic peptide substrate | recombinant F. hepatica cathepsin L1, Z-Leu-Arg-MCA fluorescence | inhibition, % at 5.96 µM | 300,000 tested, 0.49% active | AID 1906, 2009;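 active = inhibition above the mean of all tested compounds plus 3 SD, set per screening campaign, cut at about 17% in these data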;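 note: 0% = plate median of test compound wells and 100% = 1 µM Z-Phe-Ala-diazomethylketone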
# AHR act: AHR activators, primary screen, cell-based, luminescence, luciferase reporter, human | AHR-responsive luciferase reporter cells | activation, % at 5 µM | Aryl hydrocarbon receptor (Homo sapiens), P35869 | 320,000 tested, 2.5% active; in the data active = activation above about 47%;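 note: 0% = vehicle wells and 100% = reference agonist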
# HDAC3 inhib: HDAC3 deacetylase inhibitors, primary screen, biochemical, fluorescence, cell-free homogeneous. recombinant HDAC3, fluorogenic peptide/trypsin coupled. 320,000 tested, 0.15% active. AID 2718, 2010. inhibition, % at 8.3 µM; in the data active = inhibition above about 26%, passing the limit was not always enough
# PfM18AAP inh: PfM18AAP inhibitors, malaria aminopeptidase, primary screen, biochemical, QFRET, recombinant enzyme | M18 aspartyl aminopeptidase (Plasmodium falciparum 3D7) | inhibition, % at 7.35 µM | AID 1822, 2009 | H-Glu-NHMec fluorogenic cleavage | 290,000 tested, 1.2% active;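 active = inhibition above the campaign mean inhibition over all tested compounds plus 3 SD, cut at about 28% in these data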;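 note: 0% = plate median of test compound wells and 100% = 2 mM ZnCl2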
# SENP1 inh: human SENP1 catalytic domain inhibitors, primary screen, biochemical, FRET, uHTS. Sentrin-specific protease 1 (Homo sapiens), Q9P0U3. inhibition, % at 10 µM. 360,000 tested, 0.21% active. recombinant SENP1 catalytic domain, CyPet-SUMO1-YPet FRET cleavage;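 active = inhibition at least 30% at 10 µM, raw YFP signal under a set limit, fluorescence ratio 0.5 to 1.5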;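 note: 0% = enzyme with DMSO and 100% = no enzyme wells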
#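 System: Recombinant human SENP1 catalytic domain, His6-tagged | Incubation: Enzyme reaction for 50 min at room temperature, dark | Medium: Tris pH 8 with BME, BSA, NP40 and catalase | Also added: 25 nM SUMO1 FRET substrate | Compound: 10 µM single point, 0.5% DMSO | Measured by: FRET fluorescence in CFP and YFP emission channels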
# The depositor's hits bear a star; · = no result given.
SMILES,FXN GAA850 act,CTSL1 counter,AHR act,HDAC3 inhib,PfM18AAP inh,SENP1 inh
Cc1ccsc1C=Nc1ccc(O)cc1,0.9,102.3*,0.3,-1.1,11.7,4.4
O=C(COc1ccccc1)Nc1nc(-c2ccncc2)cs1,4.5,2.0,6.0,-0.7,22.2,-6.8
Cn1c(SCC(=O)NCC2CCCO2)ncc(C(=O)Nc2ccc(F)cc2)c1=O (centres undefined),1.6,2.5,50.9*,-3.2,·,3.4
Clc1cccc(-c2nc(NCCCN3CCOCC3)c3ccccc3n2)c1,1.3,-5.6,13.5,10.1,1.7,-0.7
CN1/C(=C\C(=S)NC(=O)c2ccccc2Cl)C(C)(C)c2ccccc21,2.7,9.8,19.8,4.9,6.8,-26.2
O=C(OCC(=O)N1CCOCC1)c1ccccc1OCc1ccc(Cl)cc1,2.2,·,0.6,-2.9,·,2.7
COc1ccc(/C=C/C(=O)c2cc(Cl)cc(Cl)c2O)c(OC)c1,-0.6,1.0,7.1,-6.3,-1.2,-34.1
CCCn1cccc(C(=O)Nc2ccc(OC)cc2)c1=O,3.1,1.8,75.4*,-1.3,-12.9,2.0
COc1cc(C(c2c(C)[nH][nH]c2=O)c2c(C)[nH][nH]c2=O)ccc1OC(C)C,0.4,0.7,3.5,-0.8,19.4,2.8
Cc1nn(-c2ccc(Cl)cc2)c2sc(C(=O)N3CCN(c4ccccn4)CC3)cc12,2.7,1.4,76.8*,6.4,-4.1,2.0
CCOc1ccc(/C=N/NC(=O)c2cc3c(OC)cc(OC)c(OC)c3[nH]2)cc1,-1.7,4.9,48.3*,4.3,-12.5,3.6
O=C(Nc1ccn(CC(=O)N2CCN(c3ccccn3)CC2)c(=O)n1)OCc1ccccc1,1.5,·,-3.1,-0.2,·,3.7
COCCNC(=O)CN1C(=O)COc2ccc(Cl)cc21,0.7,17.6*,-3.8,2.8,0.3,-0.3
CC1=NN(C(N)=S)C(=O)C1N=Nc1ccccc1O (centres undefined),2.5,1.6,47.5*,-3.7,6.0,-1.2
Cc1ccc(S(=O)(=O)NC(=O)C2(C)CCN2C(=O)c2ccccc2)cc1 (centres undefined),1.0,·,·,·,·,1.5
O=C(CN1C(=O)COc2ccccc21)c1ccc(Cl)cc1,3.7,-3.2,49.8*,0.2,-1.6,3.1
CCC(C)[C@H](NC(=O)[C@@H]1CSC2c3ccccc3C(=O)N21)C(=O)NCc1ccco1 (some centres undefined),2.1,80.6*,-0.8,3.5,-7.4,-1.4
CCOc1ccccc1NC(=O)c1ccccc1-c1ccccc1,-0.2,3.3,4.0,13.6,-10.2,-1.9
O=C1c2cccc3cccc(c23)C(=O)N1CCCN(C(=O)c1cccs1)c1cccc(F)c1,1.4,-2.3,51.3*,5.0,2.8,6.3
Cc1ccc(CNC(=O)COc2ccc(S(=O)(=O)N3CCCC3)cc2)cc1,-1.1,4.9,0.4,-4.3,6.7,2.9
O=C(CSc1ccccc1)NCC1(N2CCCCC2)CCCCC1,-2.0,59.6*,0.7,2.7,·,-23.7
CCOC(=O)c1c(C)oc(/N=C/c2ccccc2O)c1C#N,1.4,17.2*,-0.2,-0.1,12.6,0.5
CCCn1c(=N)c(C#N)cc2c(=O)n3ccccc3nc21,3.0,6.2,84.6*,-57.8,-1.9,-25.8
CSc1ccccc1NC(=O)C1(C)CCN1C(=O)Cc1ccccc1Cl (centres undefined),-0.9,·,·,·,·,1.7
CCOC(=O)N1CCN(C(=O)c2cc3c(=O)n4ccccc4nc3s2)CC1,-1.2,1.5,7.7,-51.6,0.4,-24.8
SMILES,FXN GAA850 act,CTSL1 counter,AHR act,HDAC3 inhib,PfM18AAP inh,SENP1 inh
COc1ccc2nc(NNC(=O)COc3ccccc3)sc2c1,1.4,-0.8,71.5*,1.1,38.3*,0.9
CCOC(=O)Cc1cc(=O)n2[nH]c(-c3ccccc3)cc2n1,-2.1,-3.0,4.2,-7.0,-2.4,-9.1
COc1cc(C(=O)N/N=C(\C)c2ccccn2)cc(OC)c1OC,-1.0,0.0,63.4*,-5.0,-9.7,3.2
O=C1C(c2ccccc2)=[N+]([O-])c2ccccc21,-3.0,31.0*,3.9,-14.2,·,3.2
Cc1ccc2cccnc2c1NC(=S)NC(=O)c1ccccc1,-2.1,-0.7,68.8*,1.0,13.2,-7.0
COc1cc2cc(CN(Cc3cccs3)C(=S)Nc3cccc(C)c3)c(=O)[nH]c2cc1OC,·,-0.8,30.9,5.0,-7.9,·
O=C(O)c1cccc(NC(=O)c2ccccc2NC(=O)c2ccco2)c1,-2.2,2.6,0.3,-0.4,-1.0,0.5
Cc1ccc(NC2=CC(=O)C(=O)c3ccccc32)cc1,3.2,14.7,2.4,9.4,-0.8,-0.2
CCCN1CCN(S(=O)(=O)c2ccc3c(c2)CCC(=O)N3)CC1,0.4,·,0.7,-2.2,·,-0.8
COc1ccc(Nc2nc(-c3sc(NC(C)=O)nc3C)cs2)cc1,·,8.4,6.9,-7.3,8.0,·
CN1c2ccccc2C(C)(C)C12C=Nc1c(ccc3ccccc13)O2 (centres undefined),1.3,21.3*,38.4,-3.2,11.0,-30.1
CCC(=O)Oc1oc(-c2ccccc2)nc1C=Nc1ccccc1OC,2.5,24.8*,25.2,6.1,-10.7,-47.2
O=C1c2ccccc2NC(c2ccc(-c3ccccc3F)o2)N1O (centres undefined),1.0,·,53.7*,-7.1,·,-4.3
O=C(NC1CCSc2ccccc21)c1ccccc1Br (centres undefined),2.7,-0.5,2.6,1.1,-1.3,2.6
Cc1cccc(-n2c(C)c(-c3ccccc3)[nH]c2=S)c1,-0.4,-5.2,13.7,-6.4,23.7,1.6
Cc1nnc(SCC(=O)c2c[nH]c3ccccc23)n1C1CC1,1.5,·,33.4,1.4,·,-2.3
CCOC(CNC(=O)c1cccc([N+](=O)[O-])c1)OCC,3.0,37.5*,1.3,-0.2,5.2,2.0
COCCN1Cc2cccc(C(=O)NCc3ccc4c(c3)OCO4)c2C1=O,3.6,-1.8,10.8,5.5,28.7*,2.3
Cc1ccn2c(=O)c(C(=O)NCCCN3CCCC3=O)c(O)nc2c1,2.1,50.0*,-0.1,-2.0,-3.7,-3.6
COc1ccc(/C=N/n2c(SC)nnc(C(C)(C)C)c2=O)cc1OC,0.6,0.6,9.6,11.1,-0.8,0.4
CC(=O)n1cc(/C=N/NC(N)=S)c2ccccc21,2.7,94.7*,2.4,-4.1,14.3,-1.7
Nc1n[nH]c(-c2ccc(Br)cc2)c1Cl,-0.9,1.5,61.7*,-2.7,-3.8,-1.2

# Assay outcomes: PubChem, several laboratories
